Our source for the Activity and IC50 values is ChEMBL document CHEMBL4316598, “Synthesis, antiproliferative and apoptosis induction potential activities of novel bis(indolyl)hydrazide-hydrazone derivatives” (Bioorg Med Chem, 2019).

In experiment [1] the test system is HeLa. The experiment can be described thus: Induction of apoptosis in human HeLa cells assessed as up-regulation of acetylated p53 level at 5 uM after 24 hrs by sandwich ELISA. It is filed as functional, cell-based. The procedure, abridged: (§1)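 Cells were treated at 5 µM for 12, 24 and 48 h. Lysis was in ice-cold lysis buffer with 1 mM PMSF (5 min on ice), followed by three freeze-thaw cycles and a 10 min spin at 4 °C. Acetylated and total p53 were measured in the supernatant by kit sandwich ELISA, read at 450 nm. The control index is sample absorbance divided by that of untreated cells at the same time. Values are mean ± SD of triplicate experiments.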

In experiment [2] the test system is MCF7. Put plainly: Induction of ROS generation in human MCF7 cells at 5 uM after 8 hrs by DCFH-DA staining-based fluorescence spectrophotometric analysis relative to control. In kind it is functional. The procedure, abridged:
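DCFH-DA ROS: HeLa or MCF-7 cells at 2×10^6/well cultured 12 h, treated 4 or 8 h; t-BHP (10 μM) is the positive control. DCFH-DA 10 μM added for 10 min at 37 °C, cells washed twice with PBS. Fluorescence read at ex 485/em 520 nm. For the NAC arm, NAC (5 mM) is added to the medium before treatment.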

The subject of experiment [3] is MCF7. The experiment can be described thus: Induction of apoptosis in human MCF7 cells assessed as late apoptotic cells at 1 uM after 12 hrs by annexin-V FITC/propidium iodide staining based flow cytometric analysis relative to control. In kind it is functional. In a few lines:
(§2)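 Cells were grown in DMEM with 10% heat-inactivated FBS at 37 °C and 5% CO₂, then plated at 500,000 cells/well in 24-well plates. They were treated from a DMSO stock (DMSO ≤0.1%) for 8, 12 or 16 h. After a PBS wash, cells were resuspended in binding buffer (10 mM HEPES pH 7.4, 2.5 mM CaCl₂, 140 mM NaCl, 0.1% BSA), stained 40 min with FITC-annexin V, then with PI, and run on the flow cytometer immediately. Values are the mean of three independent experiments.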
On the technique in general: In flow cytometry, cells or beads pass a laser one at a time.

In experiment [4] the test system is HeLa. Put plainly: Induction of apoptosis in human HeLa cells assessed as increase in Mcl-1 short level at 1 to 3 uM after 24 hrs by Western blot analysis. In kind it is functional, cell-based. In a few lines:
(§3)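 Cells were treated at 1, 3 and 5 µM for 24 h at 37 °C. Lysis was in ice-cold Triton X-100 buffer with protease and phosphatase inhibitors; nuclear proteins were extracted separately. Protein was quantified by BCA. Lysates were separated by electrophoresis, transferred to nitrocellulose and blocked in non-fat milk for 1 h. Primary antibody was applied overnight at 4 °C and secondary for 1 h at 28 °C. Detection was by enhanced chemiluminescence.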
For orientation: A western blot detects proteins with antibodies after separation by electrophoresis.

A further experiment relates to A549. Put plainly: Cytotoxicity against human A549 cells assessed as reduction in cell viability after 4 hrs by MTT assay. It is filed as functional, cell-based. In a few lines:
(§4)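 MTT: 10,000–20,000 cells/well attached for 16 h, then washed twice with serum-free RPMI. Treated with 1–200 µM for 4 h, 3 parallel runs per concentration. MTT added for 2 h; medium partly removed and isopropanol added. A590 read. Viability = (A treated − A doxorubicin)/(A medium − A doxorubicin)×100. Mean of three experiments, triplicate wells each.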
A general note: Tetrazolium dyes change colour on reduction, which living cells bring about.

Experiment [5] addresses Mitogen-activated protein kinase; ERK1/ERK2 (Homo sapiens) (UniProt P27361+P28482). The experiment can be described thus: Induction of ERK/MAPK signal transduction pathway in human MCF7 cells assessed as increase ERK1/2 translocation. It is filed as cell-based.
For experiment [6], the system named is MCF7. The experiment can be described thus: Induction of nitric oxide production in human MCF7 cells at 1 uM measured over 8 hrs by Griess reaction based assay relative to control. In kind it is functional. The procedure, abridged: (§5)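 Cells seeded at 2×10^6 cells/well for 12 h, then exposed to 1, 5 and 10 μM compound for 8 h at 37 °C. Culture supernatant mixed with Griess reagent (0.002% N-1-naphthyl-ethylenediamine dihydrochloride, 0.5% sulfanilic acid, 14% glacial acetic acid). Nitrite read by absorbance at 550 nm and compared with vehicle group.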

For experiment [7], the system named is MCF7. The experiment can be described thus: Induction of apoptosis in human MCF7 cells assessed as necrotic cells at 1 uM after 12 hrs by annexin-V FITC/propidium iodide staining based flow cytometric analysis relative to control. It is filed as functional. The procedure, abridged:
as §2

The subject of experiment [8] is MCF7. Put plainly: Induction of apoptosis in human MCF7 cells assessed as change in Bcl-2 level at 1 to 3 uM after 24 hrs by Western blot analysis. It is filed as functional, cell-based. The procedure, abridged:
as §3

The subject of experiment [9] is HeLa. The experiment can be described thus: Induction of nitric oxide production in human HeLa cells at 5 uM measured over 8 hrs by Griess reaction based assay relative to control. In kind it is functional. The procedure, abridged:
as §5

For experiment [10], the system named is MCF7. The experiment can be described thus: Induction of apoptosis in human MCF7 cells assessed as early apoptotic cells at 1 uM after 16 hrs by annexin-V FITC/propidium iodide staining based flow cytometric analysis relative to control. In kind it is functional. In a few lines: as §2
A further experiment concerns FaDu. Put plainly: Cytotoxicity against human FADU cells assessed as reduction in cell viability after 4 hrs by MTT assay. It is filed as functional, cell-based.
Experiment [11] deals with HeLa. Put plainly: Induction of caspase-dependent apoptosis in human HeLa cells assessed as activation of caspase-6 at 1 to 3 uM after 24 hrs by Western blot analysis. In kind it is functional, cell-based. In a few lines: as §3
Experiment [12] relates to HeLa. Put plainly: Induction of apoptosis in human HeLa cells assessed as change in Bcl-2 level at 1 to 3 uM after 24 hrs by Western blot analysis. In kind it is functional, cell-based. The procedure, abridged:
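Western blot: HeLa cells treated 24 h at 37 °C, lysed on ice, protein quantified by BCA. Proteins separated by electrophoresis, transferred to nitrocellulose, blocked 1 h in non-fat milk. Primary antibody (Bcl2) applied overnight at 4 °C, secondary 1 h at 28 °C, detected by enhanced chemiluminescence.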

Experiment [13] deals with MCF7. Put plainly: Induction of apoptosis in human MCF7 cells assessed as up-regulation of acetylated p53 level at 5 uM after 24 hrs by sandwich ELISA. In kind it is functional, cell-based. The procedure, abridged: as §1
The subject of experiment [14] is MCF7. Put plainly: Induction of nitric oxide production in human MCF7 cells at 5 uM measured over 8 hrs by Griess reaction based assay relative to control. It is filed as functional. The procedure, abridged: as §5
In experiment [15] the test system is MCF7. The experiment can be described thus: Cytotoxicity against human MCF7 cells assessed as reduction in cell viability after 4 hrs by MTT assay. In kind it is functional, cell-based. The procedure, abridged:
as §4

Experiment [16] relates to HeLa. Put plainly: Induction of caspase-dependent apoptosis in human HeLa cells assessed as activation of caspase-7 at 1 to 3 uM after 24 hrs by Western blot analysis. It is filed as functional, cell-based. In a few lines: as §3
Experiment [17] deals with c-Jun N-terminal kinase, JNK (Homo sapiens) (UniProt P45983+P53779+P45984). The experiment can be described thus: Activation of JNK phosphorylation in human HeLa cells assessed as increase in ratio of phosphorylated JNK to total JNK level at 5 uM in presence of JNK inhibitor SP600125 by ELISA. In kind it is cell-based. In a few lines: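 Cell-based ELISA: HeLa or MCF-7 cells (20×10^3/well) grown overnight at 37 °C, 5% CO2, treated with 5 μM, then fixed and blocked. Probed with rabbit anti-total and anti-phospho P38, JNK or ERK1/2 (1:100), then HRP anti-rabbit IgG. Result is the phospho/total ratio; inhibitor arms use […], […] or SP600125. n=3.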

For experiment [18], the system named is MCF7. The experiment can be described thus: Induction of ERK/MAPK signal transduction pathway in human MCF7 cells assessed as increase in p53 phosphorylation. In kind it is cell-based.

Active and inactive are the calls of the source. No cut-off for these calls is given here.

Sequence of Mitogen-activated protein kinase; ERK1/ERK2 (Homo sapiens) (P27361 whole entry, looked up): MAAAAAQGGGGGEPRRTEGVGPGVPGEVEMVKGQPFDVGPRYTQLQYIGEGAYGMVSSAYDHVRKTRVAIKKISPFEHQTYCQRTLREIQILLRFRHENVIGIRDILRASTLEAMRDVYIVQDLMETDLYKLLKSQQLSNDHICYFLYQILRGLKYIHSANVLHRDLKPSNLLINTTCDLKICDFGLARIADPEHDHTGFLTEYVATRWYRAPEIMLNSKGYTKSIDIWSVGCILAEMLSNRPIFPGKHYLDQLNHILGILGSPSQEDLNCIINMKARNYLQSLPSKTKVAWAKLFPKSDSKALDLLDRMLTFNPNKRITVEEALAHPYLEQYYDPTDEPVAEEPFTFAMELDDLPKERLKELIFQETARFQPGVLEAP
Sequence of Mitogen-activated protein kinase; ERK1/ERK2 (Homo sapiens) (P28482 whole entry, looked up): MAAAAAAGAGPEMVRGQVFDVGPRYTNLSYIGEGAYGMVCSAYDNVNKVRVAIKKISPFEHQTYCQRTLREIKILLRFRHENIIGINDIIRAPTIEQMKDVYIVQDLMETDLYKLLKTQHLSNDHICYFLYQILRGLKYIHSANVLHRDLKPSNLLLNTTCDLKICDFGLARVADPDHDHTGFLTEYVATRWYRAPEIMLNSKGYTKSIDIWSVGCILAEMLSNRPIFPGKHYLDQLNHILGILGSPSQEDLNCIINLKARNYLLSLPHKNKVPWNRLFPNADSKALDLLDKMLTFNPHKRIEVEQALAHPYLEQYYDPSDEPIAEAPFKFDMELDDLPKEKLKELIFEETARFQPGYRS

Usually IC50 stands for the point on the concentration scale where inhibition reaches its midpoint. `Cn1cc(/C=N\NC(=O)c2cn(C)c3ccc(Br)cc23)c2ccccc21`: the outcome (with HeLa [1]; in the experiment with HeLa [4]; in experiment [5]; with MCF7 [13]; in the experiment on MCF7 [18]) was Active. In addition, the Activity is 48.3% with MCF7 [2]; 35.72% in the experiment with MCF7 [3]; “Dose-dependent effect” with A549; 32.1% in the experiment on MCF7 [6]; 2.61% in the experiment with MCF7 [7]; 42.4% with HeLa [9]. For the same compound, the Activity is 16.41% with MCF7 [10], “Dose-dependent effect” in the experiment on FaDu, 48.9% with MCF7 [14] and “Dose-dependent effect” with MCF7 [15]. Moreover, the concentration for half-maximal inhibition (IC50) with A549 (Homo sapiens, A549, 4 h, read-out: IC50) was 0.793 to 5.49 µM; in the experiment on FaDu, 9.64 µM; in the experiment with MCF7 [15] (Homo sapiens, MCF7, 4 h, read-out: IC50), 1.19 µM. Besides, the result (in the experiment on MCF7 [8]; in the experiment on HeLa [11]; in the experiment with HeLa [12]; in the experiment with HeLa [16]; in experiment [17]) was inactive.
